In ChEMBL document CHEMBL3244269, “Synthesis of carboxyarylindoles and benzofurans as nonsteroidal antiinflammatory agents” (J Med Chem, 1977):

Key:
Rattus norvegicus [1] = assay: Antiinflammatory activity in Wistar rat assessed as inhibition of carrageenan-induced paw edema at 200 mg/kg, po administered 30 mins prior challenge measured after 3 hrs relative to placebo-control; assay type: functional
How it was run: (§1)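 Fasted male Wistar rats, eight per group, dosed orally with 200 mg/kg as a saline-Tween 80 suspension (10 mL/kg), or placebo. After 30 min, 0.1 cm³ of 1% carrageenan in distilled water was injected into the left hind paw plantar surface. Paw volume was read by mercury displacement then and 3 h later. Mean volume increase was compared with placebo as percent inhibition.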

Rattus norvegicus [2] = assay: Toxicity in carrageenan-induced Wistar rat assessed as increase in paw edema at 200 mg/kg, po administered 30 mins prior challenge measured after 3 hrs relative to placebo-control; assay type: organism-based; parameters: dose 200 mg/kg, route oral; conditions: in vivo; how it was run: as §1

| SMILES | inhibition in vivo at 200 mg/kg (Rattus norvegicus [1]) [%] | Activity (Rattus norvegicus [2]) |
| --- | --- | --- |
| COC(=O)c1cc(-c2cc3c(n2-c2ccccc2)CCc2ccccc2-3)ccc1O | 21.7 | Toxic |
| O=C(O)c1cc(-c2cc3c(n2-c2ccccc2)CCc2ccccc2-3)ccc1O | 37.5 |  |
| O=C(O)c1cc(-c2cc3c(n2-c2ccccc2)CCCC3)ccc1O | 25.8 |  |
| CCCCn1c(-c2ccc(O)c(C(=O)O)c2)cc2c1CCCC2 | 41 |  |
| COC(=O)c1cc(-c2cc3c(o2)CCCC3)ccc1O | 9.8 | Toxic |
| O=C(O)c1cc(-c2cc3c(o2)CCCC3)ccc1O | 21.5 |  |
| O=C(O)c1cc(-n2c(-c3ccccc3)cc3c2CCCC3)ccc1O | 64 |  |
| CC(=O)Oc1ccccc1C(=O)O [ASPIRIN] | 65.3 |  |
| O=C(O)c1cc(-n2c(-c3ccccc3)cc3c2CCc2ccccc2-3)ccc1O [FENDOSAL] | 64.2 |  |
